Consider 37 sequences from the array DNA melting data of Ke et al. (doi:10.1101/2024.01.08.574731).

A short description of data set [1]: folding enthalpy; higher = less favourable; fluorescence melt of hairpins on a sequencing array, two-state fit. Particulars: sodium 0.088 M. Put shortly: (§1)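 Cy3 fluorescence of library hairpins on a sequenced MiSeq flow cell, with annealed Cy3 and quencher oligos, was imaged in 50 mM Na-HEPES pH 8.0, 25 mM NaCl in 2.5 °C steps up to 60 °C. Signals were normalised to pre-quench Cy3 and to control variants. Melting temperature and folding enthalpy came from bootstrapped two-state fits, inverse-variance combined over four replicates. Fitted temperatures were raised by 9.35 °C to match UV melts.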

Data set [2] is described as follows: melting temperature; fluorescence melt of hairpins on a sequencing array, two-state fit, raised by 9.35 °C to match UV melts. Particulars: sodium 0.088 M. The gist of the method:
as §1

Take GATTGAGCGAAAGCTATC (((..(((....)))))): the folding enthalpy in data set [1] was -11.6 kcal/mol. The Tm in data set [2] amounted to 30.7 °C.
For GATTGAGGAAACCCAATC (((((.(....).))))), in data set [1], the folding enthalpy is -29.2 kcal/mol. Also, the Tm in data set [2] turned out to be 35.1 °C.
As to GATTGCGAAAGCAAATC ((((((....))).))), the folding enthalpy in data set [1] is -15.9 kcal/mol. Moreover, the Tm in data set [2] was 50.2 °C.
The like results for GATTGCGAAAGCATCATC ((((((....)))..))) were, in that order, -10.9 kcal/mol and 29.6 °C.
On to GATTGCGAAAGCATTATC ((((((....)))..))), for which the folding enthalpy in data set [1] was -11.2 kcal/mol. The Tm in data set [2] came out at 26.6 °C.
The like results for GATTGCGGAAACACAATC (((((.(....).))))) were, in that order, -28.9 kcal/mol and 41.6 °C.
For GATTGCGGAAACGCAATC (((((((....))))))), the folding enthalpy in data set [1] is -37.8 kcal/mol. Further, the Tm in data set [2] was found to be 67.9 °C.
The like results for GATTGCGGAAACGTAATC ((((.((....)).)))) were, in that order, -38.8 kcal/mol and 47.6 °C.
As for GATTGGAAACAATC (((((....))))), the folding enthalpy in data set [1] is -23.6 kcal/mol. Also, the Tm in data set [2] is 40.5 °C.
In the case of GATTGGACGAAAGTCATC (((..(((....)))))), the folding enthalpy in data set [1] was -10.5 kcal/mol. The Tm in data set [2] was determined as 27 °C.
With GATTGGGAAACCAATC ((((((....)))))), the folding enthalpy in data set [1] is -35 kcal/mol. The Tm in data set [2] came to 52.3 °C.
On the same counts, the results for GATTGGGGAAACCCAGTC ((.((((....)))).)) are -24.4 kcal/mol and 44.7 °C.
The like results for GATTGGGGAAACCTGATC (((..((....))..))) were, in that order, -18.6 kcal/mol and 30.6 °C.
Take GATTGTGAAAACAATC ((((((....)))))): the folding enthalpy in data set [1] is -35.9 kcal/mol. Besides, the Tm in data set [2] stood at 51.4 °C.
The like results for GATTGTGGAAACACAACC (.(((((....))))).) were, in that order, -16.9 kcal/mol and 35.9 °C.
Take GATTGTGGAAACACAATC (((((((....))))))): the folding enthalpy in data set [1] is -43.6 kcal/mol. Further, the Tm in data set [2] came to 56.8 °C.
As for GATTTCACGAAAGTGATC (((..(((....)))))), the folding enthalpy in data set [1] is -9.78 kcal/mol. Further, the Tm in data set [2] is 23.4 °C.
Consider GATTTCGAAAGAAATC ((((((....)))))), for which, in data set [1], the folding enthalpy is -38.2 kcal/mol. Further, in data set [2], the Tm worked out at 55 °C.
For the sequence GATTTGACGAAAGTCATC (((..(((....)))))), the folding enthalpy in data set [1] is -8.24 kcal/mol. For the same sequence, the Tm in data set [2] stood at 27.3 °C.
For the sequence GATTTGCGAAAGCAGATC (((.(((....))).))), the folding enthalpy in data set [1] was -32 kcal/mol. In data set [2], the Tm was 50 °C.
Turning to GATTTGGGAAACCAAGTC ((.((((....)))).)), the folding enthalpy in data set [1] was -28.7 kcal/mol. Besides, in data set [2], the Tm was found to be 38.8 °C.
Turning to GATTTTGGAAACAGAATC ((((.((....)).)))), the folding enthalpy in data set [1] is -24.7 kcal/mol. Moreover, the Tm in data set [2] was determined as 32.1 °C.
With GATTTTGGAAACGAAATC (((((.(....).))))), the folding enthalpy in data set [1] is -34.9 kcal/mol. Further, in data set [2], the Tm amounted to 39.6 °C.
Take GCAAAAGAAATTTTGC ((((((....)))))): in data set [1], the folding enthalpy was -25.9 kcal/mol. Also, in data set [2], the Tm worked out at 46.3 °C.
In the case of GCAAACACGAAAGTGTGC (((..(((....)))))), the folding enthalpy in data set [1] is -15.4 kcal/mol. Also, the Tm in data set [2] was 48.6 °C.
As to GCAAACCGAAAGGTATGC (((.(((....))).))), in data set [1], the folding enthalpy was -37.5 kcal/mol. The Tm in data set [2] was determined as 53.4 °C.
Turning to GCAAACGAAAGTTATGC ((((((....))).))), the folding enthalpy in data set [1] is -24.3 kcal/mol. In data set [2], the Tm turned out to be 38.4 °C.
As for GCAAACGAAAGTTCGTGC ((((((....)))..))), the folding enthalpy in data set [1] is -17.3 kcal/mol. Besides, the Tm in data set [2] was determined as 35.6 °C.
Consider GCAAACGAAAGTTGATGC ((((((....)))..))), for which the folding enthalpy in data set [1] is -15.2 kcal/mol. Further, the Tm in data set [2] stood at 35.9 °C.
On to GCAAACGGAAACGTTTAC (.(((((....))))).), for which, in data set [1], the folding enthalpy was -18.7 kcal/mol. In addition, the Tm in data set [2] came to 38.4 °C.
Consider GCAAACTCGAAAGAGTGC (((..(((....)))))), for which the folding enthalpy in data set [1] is -18 kcal/mol. Moreover, the Tm in data set [2] was 43.8 °C.
Take GCAAAGCCGAAAGGCTGC (((..(((....)))))): in data set [1], the folding enthalpy is -14.2 kcal/mol. Besides, in data set [2], the Tm is 54 °C.
Regarding GCAAAGCGAAAGCCCTGC (((..((....))..))), the folding enthalpy in data set [1] was -10.3 kcal/mol. For the same sequence, the Tm in data set [2] worked out at 28.5 °C.
As for GCAAAGCGAAAGCTATGC (((.(((....))).))), in data set [1], the folding enthalpy was -33.5 kcal/mol. Moreover, in data set [2], the Tm was found to be 52 °C.
As for GCAAAGGGAAACCTCTGC (((.(((....))).))), the folding enthalpy in data set [1] is -19.1 kcal/mol. For the same sequence, in data set [2], the Tm was 33.8 °C.
As for GCAAAGGGAAACCTTCGC ((.((((....)))).)), the folding enthalpy in data set [1] is -26.8 kcal/mol. Moreover, in data set [2], the Tm was 39.2 °C.
As to GCAAAGGGAAACCTTTAC (.(((((....))))).), in data set [1], the folding enthalpy is -15.8 kcal/mol. In data set [2], the Tm worked out at 28 °C.
